Tests used:
[1] = system: HepG2; test: Induction of apoptosis in human HepG2 cells assessed as late apoptotic cells at 5 nM incubated for 24 hrs by Annexin V-PE and 7-AAD staining based flow cytometry (reference value: 2.33 %); type: functional
In short: (§1)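 HepG2 cells seeded at 3 × 10⁵ cells/well, adhered overnight, exposed at 5, 10 or 20 nM for 12 or 24 h. Harvested into Annexin V binding buffer and stained with annexin V-PE and 7-AAD for 15 min at room temperature in the dark, then analysed by flow cytometry. Gates: live (−/−), early apoptotic (+/−), late apoptotic (+/+), necrotic (−/+).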

[2] = system: HepG2; test: Induction of apoptosis in human HepG2 cells assessed as late apoptotic cells at 10 nM incubated for 24 hrs by Annexin V-PE and 7-AAD staining based flow cytometry (reference value: 2.33 %); type: functional; in short: as §1
[3] = system: HepG2; test: Induction of apoptosis in human HepG2 cells assessed as live cells at 20 nM incubated for 12 hrs by Annexin V-PE and 7-AAD staining based flow cytometry (reference value: 92.1%); type: functional; in short: as §1
[4] = system: HepG2; test: Antitumor activity against human HepG2 cells xenografted in Balb/c nude mouse assessed as reduction in tumor volume at 10 mg/kg, iv administered every 2 days for 21 days and measured at 3 days interval during compound dosing; type: functional; set-up: scale not given: the % may be the effect or the level left; details: time 21 day
In short: (§2)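 Nude mice received 200 μL PBS containing HepG2 at 1 × 10⁷ cells/mL subcutaneously in the right armpit. Randomised at 90 mm³ tumour volume, five per group. Compound given iv as a 2.0 mg/mL solution in distilled water, 5 or 10 mg/kg every two days for 21 days, with a water vehicle group. Tumour volume (L × W²/2) and body weight recorded every 3 days. Inhibition = (1 − RTV treated/RTV vehicle) × 100%.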

[5] = system: HepG2; test: Induction of apoptosis in human HepG2 cells assessed as necrotic cells at 10 nM incubated for 12 hrs by Annexin V-PE and 7-AAD staining based flow cytometry (reference value: 0.55 %); type: functional; in short: as §1
[6] = system: HepG2; test: Induction of apoptosis in human HepG2 cells assessed as increase in cleaved caspase-3 expression incubated for 24 hrs by Western blot analysis; type: functional, cell-based; details: dose nM 2.5-20, time 24.0 hrs
In short: (§3)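 Lysates (20 μg protein) separated by 10% PAGE and blotted to PVDF. Probed for Bax, Bcl-2, cleaved caspase-3 and cleaved PARP, detected by ECL and quantified by densitometry.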

[7] = system: HepG2; test: Induction of apoptosis in human HepG2 cells assessed as live cells at 5 nM incubated for 12 hrs by Annexin V-PE and 7-AAD staining based flow cytometry (reference value: 92.1%); type: functional; in short: as §1
[8] = system: HepG2; test: Antitumor activity against human HepG2 cells xenografted in Balb/c nude mouse assessed as reduction in tumor volume at 5 mg/kg, iv administered every 2 days for 21 days and measured at 3 days interval during compound dosing; type: functional; set-up: scale not given: the % may be the effect or the level left; details: time 21 day; in short: as §2
[9] = system: HepG2; test: Induction of apoptosis in human HepG2 cells assessed as late apoptotic cells at 10 nM incubated for 12 hrs by Annexin V-PE and 7-AAD staining based flow cytometry (reference value: 2.79%); type: functional; in short: as §1
[10] = system: HepG2; test: Induction of apoptosis in human HepG2 cells assessed as live cells at 10 nM incubated for 12 hrs by Annexin V-PE and 7-AAD staining based flow cytometry (reference value: 92.1%); type: functional; in short: as §1
[11] = system: HepG2; test: Induction of apoptosis in human HepG2 cells assessed as early apoptotic cells at 5 nM incubated for 12 hrs by Annexin V-PE and 7-AAD staining based flow cytometry (reference value: 4.52%); type: functional; in short: as §1
[12] = system: HepG2; test: Induction of apoptosis in human HepG2 cells assessed as early apoptotic cells at 20 nM incubated for 24 hrs by Annexin V-PE and 7-AAD staining based flow cytometry (reference value: 4.16 %); type: functional; in short: as §1
[13] = system: HepG2; test: Induction of apoptosis in human HepG2 cells assessed as necrotic cells at 5 nM incubated for 24 hrs by Annexin V-PE and 7-AAD staining based flow cytometry (reference value: 0.34 %); type: functional; in short: as §1
[14] = system: HepG2; test: Induction of apoptosis in human HepG2 cells assessed as live cells at 20 nM incubated for 24 hrs by Annexin V-PE and 7-AAD staining based flow cytometry (reference value: 93.2%); type: functional; in short: as §1
[15] = system: A549; test: Antiproliferation activity against human A549 cells assessed as cell growth inhibition measured after 72 hrs by MTT assay; type: functional
In short: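 Cells grown in RPMI-1640 with 10% FBS at 37 °C, 5% CO2, seeded at 4−7 × 10³ cells/well and left to adhere overnight. Exposed to a range of concentrations for 72 h, then MTT (2.5 mg/mL stock) added for 4 h. Formazan dissolved in DMSO and absorbance read at 570 nm. GI50 taken as the concentration giving 50% growth inhibition, reported as mean ± SD of at least three independent experiments.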

[16] = system: HepG2; test: Induction of cell cycle arrest in human HepG2 cells assessed as accumulation in G2/M phase at 5 nM incubated for 24 hrs by propidium iodide staining based flow cytometry (reference value: 12.59%); type: functional
[17] = system: HepG2; test: Induction of apoptosis in human HepG2 cells assessed as decrease in Bcl-2 expression incubated for 24 hrs by Western blot analysis; type: functional, cell-based; details: dose nM 2.5-20, time 24.0 hrs; in short: as §3

With `CCOc1cccc(Nc2nn(C)c3c2Cc2cc(OCC)c(OCCCN)cc2-3)c1` the Activity [1] was 4.33%, the Activity [2] was 7.19% and the Activity [3] was 77.7%. The Activity [4] was 68%, the Activity [5] was 0.92% and the Activity [6] was “Dose-dependent effect”. The Activity [7] was 90.4%, the Activity [8] was 54% and the Activity [9] was 4.39%. For the same molecule, the Activity [10] was 85.2%, the Activity [11] was 5.66% and the Activity [12] was 36.6%. It also gave an Activity [13] of 0.32%, an Activity [14] of 50.2% and a GI50 [15] of 3.7 nM. For the same molecule, the Activity [16] was 19.78% and the Activity [17] was “Dose-dependent effect”.
